TAAR1 ag: agonists of human TAAR1; activation, % at 3 µM; 360,000 tested, 0.99% active; AID 624467; CHO RD-HGA16 TAAR1, Fluo-8 calcium fluorescence; vehicle wells 0%, saturating PEA agonist 100%; Q96RJ0;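 active = activation above the mean activation of all test compounds in the run plus 3 SD, cut at about 38% in these data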
Target sequence (Q96RJ0 whole entry, looked up): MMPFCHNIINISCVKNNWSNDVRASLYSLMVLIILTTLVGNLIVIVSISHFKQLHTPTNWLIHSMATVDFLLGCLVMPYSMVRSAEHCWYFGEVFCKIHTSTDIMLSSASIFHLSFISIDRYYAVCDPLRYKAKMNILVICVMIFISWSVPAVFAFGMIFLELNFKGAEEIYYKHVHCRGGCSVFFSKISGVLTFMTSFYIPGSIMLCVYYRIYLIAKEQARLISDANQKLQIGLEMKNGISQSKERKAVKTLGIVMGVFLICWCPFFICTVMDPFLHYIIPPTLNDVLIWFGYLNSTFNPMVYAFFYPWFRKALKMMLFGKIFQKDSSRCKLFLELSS
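System: CHO RD-HGA16 cells carrying human TAAR1 plus Gα16; Incubation: 17-24 h seeding, 75 min 37 °C dye, 30 min RT; Measured by: Fluo-8 fluorescence, 5 s baseline then 140 s kinetic read; Control set: DMSO and PEA EC100; Replication: single well for each compound.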
OX1R antag-1: blocks the human orexin 1 receptor | 330,000 tested, 0.43% active | AID 434989 | CHO/OX1R cells, Fluo-8 calcium fluorescence, orexin A | inhibition, % at 5 µM | O43613;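 active = inhibition above its plate's threshold, mean inhibition of all tested compounds on the plate plus 3 SD, cut at about 37% in these data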;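 also: 0% = orexin A challenge wells and 100% = SB-334867-A antagonist wells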
OX1R antag-2: antagonists of human orexin 1 receptor (OX1R); inhibition, % at 6.6 µM; OX1R-expressing cells, FRET antagonist read-out; AID 485270; 330,000 tested, 1.8% active; O43613; in the data active = inhibition mostly above about 38%, no sharp cut-off; inactive = mostly below about 40%;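 also: 0% = agonist challenge alone and 100% = reference antagonist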
CHO parental Ca: counter-screen for OX1R antagonists: effect in parental CHO cells; parental CHO-K1, ATP-induced calcium, Fluo-8 fluorescence; inhibition, % at 5.6 µM; 330,000 tested, 0.63% active; AID 463079;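 active = inhibition above that plate's mean sample inhibition plus 3 SD, cut at about 26% in these data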;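 also: 0% = ATP-challenged DMSO wells and 100% = DMSO wells without ATP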
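Assay system: parental CHO cells; Read-out basis: percent inhibition of ATP-evoked calcium rise, normalized to controls; Benchmarks: ATP and no-ATP DMSO wells; Compound dosing: single nominal dose of 5.6 µM per compound; Signal: Fluo-8 calcium dye fluorescence; Also added: ATP as calcium-mobilizing challenge; Repeats: singlicate.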
TAAR1 antagonist: antagonists of human TAAR1. Q96RJ0. 360,000 tested, 1.5% active. CHO RD-HGA16 TAAR1, Fluo-8 calcium fluorescence, antagonist. inhibition, % at 3 µM;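 active = inhibition above a per-plate cutoff, the mean inhibition of test compounds on that plate plus 3 SD, cut at about 49% in these data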;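 also: 0% = DMSO plus EC80 beta-PEA response and 100% = DMSO alone without agonist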
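System: CHO RD-HGA16 cells bearing hTAAR1. Reagent: EC80 β-phenethylamine stimulus. Schedule: seeding 17-24 h prior, 75-min 37 °C, 30-min RT dye loading. Signal: Fluo-8 intracellular calcium dye fluorescence, real-time kinetic reads. Read-out: % inhibition from peak post-agonist over basal fluorescence ratio. Benchmarks: vehicle wells and EC80 agonist wells. Replicates: n of 1.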
* hit, by the source's call; · = not tested or not shown. Sampled rows, rich in hits. Any-hit rate of the full collection: about 3.9%.

SMILES | TAAR1 ag | OX1R antag-1 | OX1R antag-2 | CHO parental Ca | TAAR1 antagonist
C=CCn1c(-c2ccc(OC)cc2)nc2nc3ccccc3nc21 | 6 | -15 | 21 | -27 | 19
COc1ccc(S(=O)(=O)N2CCC[C@H]2C(=O)N2CCC[C@H]2C(=O)N[C@@H](C)c2ccccc2)cc1C | -1 | · | · | · | -15
CCOc1ccccc1NC(=O)CSc1nc2cccnc2n1C | 6 | 5 | 53* | -6 | 17
COC(=O)c1cn(NC(=O)Cc2cccc(C(F)(F)F)c2)c(=O)c2ccccc12 | 3 | -8 | 76* | 2 | -20
Cc1sc2ncnc(NCC3COc4ccccc4O3)c2c1C (centres undefined) | 1 | 29 | 45 | 62* | 12
NS(=O)(=O)c1ccc(NN=C2CCCCC2)c([N+](=O)[O-])c1 | 2 | 7 | 73* | 17 | 6
CC(=O)NC(c1ccccc1)c1nc(-c2ccc(Cl)cc2)cs1 (centres undefined) | 1 | · | · | · | -11
COC(=O)C1=C(C)N(Cc2ccccc2C(F)(F)F)C(=NCc2cccc(C(F)(F)F)c2)NC1c1ccc(F)cc1 (centres undefined) | 0 | · | · | · | -15
CCc1nc2c(OCCn3cccc3)cccn2c1N(C)C(=O)c1ccccc1F | 1 | · | · | · | -11
CCCOC(=O)c1cccc(Nc2nc(-c3cccnc3)nc3ccccc23)c1 | 11 | 4 | 34 | 3 | 62*
COC(=O)c1ccccc1-n1cccc1C(=O)NP(=O)(N1CCOCC1)N1CCOCC1 | 4 | -1 | 8 | -2 | -2
Cc1cc(C)cc(NCc2cc3c(cc2[N+](=O)[O-])OCO3)c1 | -2 | 3 | 21 | -16 | -7
O=C(Cc1c[nH]c2ccccc12)Nc1ccc(Nc2cccnc2)c(-c2ccc(Oc3ccccc3)cc2)c1 | 2 | · | · | · | 30
O=C(c1cc(COc2ccc(F)cc2Cl)on1)N1CCC(OCc2cccnc2)CC1 | 5 | 45* | 57 | 61* | -10
CC1=Nc2ccccc2/C1=C\c1nc(-c2ccccc2)oc1O | 7 | 19 | 26 | 14 | 28
Cc1nc(N2CCN(c3ccccc3)CC2)nc2c1C(=O)CCC2 | 11 | -15 | 9 | -7 | 57*
CCOC(=O)CNC(=O)CSc1nnnn1-c1ccc(C)c(C)c1 | 12 | -14 | 6 | -10 | -8
COc1cc(-c2cc(NC(C)=O)c3ncc(-c4ccc(F)cc4)n3c2)cc(OC)c1OC | 13 | · | · | · | 52*
CCN(CC(=O)Nc1ccc(NC(C)=O)cc1)C(=O)COc1ccc2ccccc2c1 | 4 | -12 | 6 | -21 | 3
COc1ccc(N2CCN(c3cc(C(=O)NC4CCCCC4)ncn3)CC2)cc1OC | 7 | · | · | · | -16
CC1CCN(C(=O)COC(=O)CSc2ccc(C(N)=O)cc2[N+](=O)[O-])CC1 | 1 | -18 | 63* | -18 | -4
O=C(COC(=O)c1cc([N+](=O)[O-])ccc1N1CCOCC1)Nc1c(Cl)cccc1Cl | 10 | -27 | 54* | -5 | 0
CN(C)C(CNC(=O)c1cc(S(=O)(=O)N(C)Cc2ccccc2)ccc1Cl)c1ccco1 (centres undefined) | 5 | 25 | 15 | 18 | 14
COc1ccc2oc(=N)c(C(=O)Nc3ccccc3)cc2c1 | 0 | -4 | 76* | 10 | 5
Cc1cccc(C)c1NCc1n[nH]c(=S)n1-c1ccccc1 | 0 | -8 | 18 | -15 | 2
SMILES | TAAR1 ag | OX1R antag-1 | OX1R antag-2 | CHO parental Ca | TAAR1 antagonist
C=CCn1c(CCc2cc(C(C)(C)C)c(O)c(C(C)(C)C)c2)n[nH]c1=S | 1 | -40 | 5 | -41 | -1
COc1cc(N=c2ssnc2Cl)cc(OC)c1OC | 42* | -19 | 33 | -8 | 22
O=C(c1cc2c(s1)-c1ccccc1S(=O)(=O)C2)N1CCN(Cc2ccccc2)CC1 | 13 | -16 | 18 | 1 | 51*
Cc1cccc(NC(=O)C2CCCN2S(=O)(=O)c2ccc(Cl)cc2)n1 (centres undefined) | 0 | 22 | 76* | -7 | -15
CN(CC(=O)NCc1ccc(F)cc1)CC(=O)Nc1ccc(Cl)c(C(F)(F)F)c1 | 37 | 57* | 34 | 67* | 15
O=C(NCc1ccccc1)[C@@H]1CCCN1C(=O)[C@H]1CCCN1C(=O)c1ccc(F)c(C(F)(F)F)c1 | 0 | · | · | · | -7

High-throughput results: PubChem BioAssay, The Scripps Research Institute Molecular Screening Center
